The values below come from PMC4152390 (Neuropharmacology, 2014).

A value given as a limit tells only on which side of the number the result lay.

As a reminder, the IC50 is the midpoint of a concentration-inhibition curve.

Series [1] concerns ICR mice. Kind of series: Locomotor activity with SCH23390 antagonist pretreatment. Type of series: in vivo, mouse. To be noted: SCH23390 0.03 mg/kg s.c., 60 min session. A digest of the protocol:
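In weeks 5 and 7, ICR mice got SCH23390 (0.03 mg/kg) or saline s.c. 30 min before an i.p. challenge with test compound or saline. Groups given the highest FOB dose were excluded, and the vehicle group was split between pretreatments. Total beam breaks were analysed by two-way ANOVA (dose × pretreatment).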

Series [2] deals with DAT (Rattus norvegicus, UniProt P23977). Briefly: [3H]dopamine uptake inhibition in rat brain synaptosomes. Type of series: biochemical. Particulars: selectivity from uptake IC50 values at DAT and SERT. A digest of the protocol: (§1)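 Synaptosomes came from male Sprague-Dawley rats: striatum for DAT, and whole brain minus striatum and cerebellum for NET and SERT. Uptake ran in pH 7.4 Krebs-phosphate buffer (pargyline, BSA, ascorbate) with test compound, [3H]dopamine, [3H]norepinephrine or 5 nM [3H]serotonin, and unlabeled blockers of competing transporters. It was stopped by filtration and counted by scintillation.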
Sequence of DAT (P23977 whole entry): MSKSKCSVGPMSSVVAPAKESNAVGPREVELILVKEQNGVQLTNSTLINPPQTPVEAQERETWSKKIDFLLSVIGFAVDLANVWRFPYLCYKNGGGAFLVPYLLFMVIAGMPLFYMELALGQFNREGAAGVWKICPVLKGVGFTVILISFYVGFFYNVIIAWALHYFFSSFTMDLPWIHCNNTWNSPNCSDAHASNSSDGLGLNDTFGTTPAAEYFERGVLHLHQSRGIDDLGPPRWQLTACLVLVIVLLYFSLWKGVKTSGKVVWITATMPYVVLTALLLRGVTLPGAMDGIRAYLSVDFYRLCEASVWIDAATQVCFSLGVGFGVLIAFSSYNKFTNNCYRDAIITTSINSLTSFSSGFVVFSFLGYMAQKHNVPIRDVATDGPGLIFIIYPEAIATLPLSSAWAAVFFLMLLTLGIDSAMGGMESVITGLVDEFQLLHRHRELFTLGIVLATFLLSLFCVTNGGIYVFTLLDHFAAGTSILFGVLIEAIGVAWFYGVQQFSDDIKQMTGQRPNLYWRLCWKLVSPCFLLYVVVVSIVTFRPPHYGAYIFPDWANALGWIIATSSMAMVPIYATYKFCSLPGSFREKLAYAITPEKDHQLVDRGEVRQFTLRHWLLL

The target of series [3] is SERT (Rattus norvegicus, UniProt P31652). Kind of series: [3H]serotonin uptake inhibition in rat brain synaptosomes. Type of series: biochemical. Particulars: for IC50: read-out: [3H]Serotonin uptake, IC50 at SERT, rat brain synaptosomes (whole brain minus striatum and cerebellum), 5 nM [3H]serotonin, mean±SD, n=3. A digest of the protocol: as §1
Sequence of SERT (P31652 whole entry): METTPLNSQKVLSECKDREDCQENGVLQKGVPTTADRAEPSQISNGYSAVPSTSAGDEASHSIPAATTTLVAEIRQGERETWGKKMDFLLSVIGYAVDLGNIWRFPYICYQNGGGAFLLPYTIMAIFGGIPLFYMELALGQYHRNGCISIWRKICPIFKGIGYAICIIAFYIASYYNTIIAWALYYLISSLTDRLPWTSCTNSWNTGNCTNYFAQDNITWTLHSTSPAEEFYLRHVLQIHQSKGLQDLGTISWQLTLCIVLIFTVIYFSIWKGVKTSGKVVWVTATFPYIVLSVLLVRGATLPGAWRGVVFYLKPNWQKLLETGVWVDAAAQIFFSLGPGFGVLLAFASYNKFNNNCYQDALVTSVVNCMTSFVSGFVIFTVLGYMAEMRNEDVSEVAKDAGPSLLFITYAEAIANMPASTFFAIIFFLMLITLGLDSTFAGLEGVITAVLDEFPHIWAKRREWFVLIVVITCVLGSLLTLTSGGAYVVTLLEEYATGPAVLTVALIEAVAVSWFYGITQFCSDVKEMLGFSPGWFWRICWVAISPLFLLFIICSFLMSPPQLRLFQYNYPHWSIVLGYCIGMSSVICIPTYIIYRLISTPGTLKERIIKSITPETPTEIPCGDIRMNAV
The subject of series [4] is ICR mice. Kind of series: Locomotor activity. Type of series: in vivo, mouse. To be noted: for Doses producing significant increases in beam breaks compared to saline for the duration of the session (all time points): i.p., 10-min bins of 60-min session. A digest of the protocol:
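Male ICR mice got a single i.p. dose of test compound or saline (sterile saline vehicle, 10 ml/kg), n=8 per dose and n=16 for saline. Each was placed at once into a clear open-field chamber (47×25.5×22 cm) for a 60-min blinded session. Beam breaks were counted per 10-min bin and analysed by mixed-model ANOVA (time within, dose between), with p<0.05.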

For series [5], the system named is ICR mice. Briefly: Functional observational battery. It is filed as in vivo, mouse. Particulars: i.p., 15 min post-injection, p<0.0033. A digest of the protocol: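 Male ICR mice (n=8 per group; a single saline group of n=16) got one i.p. dose of test compound in sterile saline (10 ml/kg). A modified EPA functional observational battery was scored 15 min post-injection by a blinded technician in weeks 2–3. Each measure was analysed by Kruskal–Wallis ANOVA by ranks, corrected for ties, with corrected alpha p<0.0033.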

The target of series [6] is NET (Rattus norvegicus, UniProt Q63380). Briefly: [3H]norepinephrine uptake inhibition in rat brain synaptosomes. Type of series: biochemical. To be noted: read-out: [3H]Norepinephrine uptake, IC50 at NET; rat brain synaptosomes (whole brain minus striatum and cerebellum); 10 nM [3H]norepinephrine; mean±SD, n=3. A digest of the protocol: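 Rats killed by CO2; synaptosomes from whole brain minus striatum and cerebellum. Unlabeled blockers were added to prevent uptake by competing transporters. Tissue was added to Krebs-phosphate buffer (pH 7.4; 0.05 mM pargyline, 1 mg/mL BSA and ascorbic acid) containing test compound and [3H]norepinephrine. Rapid GF/B filtration, scintillation counting, % control uptake.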
Sequence of NET (Q63380 1-617): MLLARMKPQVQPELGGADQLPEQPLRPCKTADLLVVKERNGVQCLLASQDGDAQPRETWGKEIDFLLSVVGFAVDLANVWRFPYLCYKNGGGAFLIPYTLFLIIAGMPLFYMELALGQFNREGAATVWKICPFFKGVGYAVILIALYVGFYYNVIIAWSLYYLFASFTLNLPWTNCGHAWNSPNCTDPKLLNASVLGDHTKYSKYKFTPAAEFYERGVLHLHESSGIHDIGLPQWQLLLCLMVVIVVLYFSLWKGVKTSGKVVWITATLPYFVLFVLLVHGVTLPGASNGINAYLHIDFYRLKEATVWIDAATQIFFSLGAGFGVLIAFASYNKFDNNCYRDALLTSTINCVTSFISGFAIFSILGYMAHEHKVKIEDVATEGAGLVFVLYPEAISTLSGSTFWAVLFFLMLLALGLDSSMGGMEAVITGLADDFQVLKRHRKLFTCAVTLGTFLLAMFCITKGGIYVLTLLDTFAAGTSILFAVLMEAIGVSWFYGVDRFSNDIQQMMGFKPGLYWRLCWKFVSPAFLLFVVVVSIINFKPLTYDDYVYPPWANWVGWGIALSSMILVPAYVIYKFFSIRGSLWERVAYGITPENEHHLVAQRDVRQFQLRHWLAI

Series [7] relates to DAT, NET and SERT. Particulars: ref Baumann et al., 2013b; cited from earlier work.

As for `CN1CCc2cc(Cl)c(O)cc2[C@@H](c2ccccc2)C1` [SCH23390], the “Effect of SCH23390 plus saline on activity compared to saline/saline group” value in series [1] is “did not significantly affect activity”.
Regarding `CC(C(=O)c1ccccc1)N1CCCC1` (stereo not drawn) [α-PPP, α-pyrrolidinopropiophenone], the DAT/SERT ratio in series [2] was above 51. Moreover, the IC50 in series [3] is above 10000 nM; in series [6] it was 445 ± 39.2 nM. Also, the “Time from session start with significantly increased beam breaks” value in series [4] (10.0 mg/kg i.p., 60-min session) turned out to be 50 min. For the same molecule, the “Doses producing significant increases in beam breaks compared to saline for the duration of the session (all time points)” value (“Doses producing significant increases” for short) in series [4] is listed as 30.0 mg/kg. Moreover, the “Grooming: direction of difference from saline and doses at which significant” value in series [5] is 30 mg/kg.
With `CCC(C(=O)c1ccccc1)N1CCCC1` (stereo not drawn) [α-PBP, α-pyrrolidinobutiophenone], the DAT/SERT ratio in series [2] was above 159. The IC50 in series [3] was above 10000 nM; in series [6] it was 91.5 ± 12.8 nM. Also, the “Time from session start with significantly increased beam breaks” value in series [4] (3.0 mg/kg i.p., 60-min session) was determined as 40 min. Moreover, the “Doses producing significant increases” value in series [4] worked out at 10.0 mg/kg.
For the molecule `CCCC(C(=O)c1ccccc1)N1CCCC1` (stereo not drawn) [α-PVP, α-pyrrolidinovalerophenone], the DAT/SERT ratio in series [2] is given as above 781. For the same molecule, the half-maximal inhibitory concentration (IC50) in series [3] was above 10000 nM; in series [6] it was 14.2 ± 1.2 nM. In addition, the “Postinjection interval with significantly increased beam breaks” value in series [4] (1.0 mg/kg i.p., 60-min session) was 20 to 50 min. In addition, the “Doses producing significant increases” value in series [4] is 3.0 to 10.0 mg/kg.
For `CCCC(C(=O)c1ccc2c(c1)OCO2)N1CCCC1` (centres unmarked) [MDPV, 3,4-methylenedioxypyrovalerone], the DAT/SERT ratio in series [2] came out at 806. The “fold weaker at blocking uptake of serotonin than catecholamine uptake” value in series [3] (SERT versus DAT and NET uptake IC50) is listed as “more than 100 fold”. The IC50 in series [3] worked out at 3300 ± 485 nM; in series [6] it was 25.9 ± 5.6 nM. The “Activity in the release assay” value in series [7] is on record as “not active”. The “Doses producing significant increases” value in series [4] lay within 1.0 to 3.0 mg/kg.
